What was measured:
Assay in all cases: Radioligand binding
hA1AR = molecular target: T1, hA1AR (Homo sapiens, UniProt P30542); details: read-out: hA1 % of inhibition
T1 sequence (P30542 1-326): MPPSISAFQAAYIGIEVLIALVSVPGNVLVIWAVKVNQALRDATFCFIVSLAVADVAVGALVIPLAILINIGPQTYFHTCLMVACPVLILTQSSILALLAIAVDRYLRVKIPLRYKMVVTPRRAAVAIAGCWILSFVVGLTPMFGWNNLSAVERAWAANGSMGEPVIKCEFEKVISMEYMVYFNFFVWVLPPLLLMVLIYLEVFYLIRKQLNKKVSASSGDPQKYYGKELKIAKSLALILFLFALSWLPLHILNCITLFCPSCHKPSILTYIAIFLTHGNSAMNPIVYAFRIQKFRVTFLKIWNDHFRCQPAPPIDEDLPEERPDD
Summary of the method: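 Membranes came from CHO cells expressing recombinant hA1AR, labelled with [3H]R-PIA. ADA (3 units/mL) was present during membrane preparation, a 30 min 30 °C preincubation and radioligand incubation. Test compound was dissolved in DMSO and diluted in buffer, DMSO ≤2% final. Incubations ended by GF/B filtration and three buffer rinses. The read-out is % inhibition of specific binding at a single concentration.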

hA2AAR = hA2AAR (Homo sapiens, UniProt P29274)
Sequence of hA2AAR (P29274 whole entry): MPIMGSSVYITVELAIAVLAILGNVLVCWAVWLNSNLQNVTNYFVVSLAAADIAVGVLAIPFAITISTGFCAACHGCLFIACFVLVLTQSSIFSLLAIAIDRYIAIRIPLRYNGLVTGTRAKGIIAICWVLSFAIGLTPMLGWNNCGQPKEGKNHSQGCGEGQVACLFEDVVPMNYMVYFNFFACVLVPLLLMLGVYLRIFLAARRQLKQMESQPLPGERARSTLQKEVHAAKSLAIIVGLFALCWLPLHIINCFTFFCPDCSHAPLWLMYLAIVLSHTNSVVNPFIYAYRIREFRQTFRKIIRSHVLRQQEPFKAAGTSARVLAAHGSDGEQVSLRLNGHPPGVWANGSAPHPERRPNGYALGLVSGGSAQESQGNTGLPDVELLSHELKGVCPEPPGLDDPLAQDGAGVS

hA3AR = molecular target: T2, hA3AR (Homo sapiens, UniProt P0DMS8)
T2 sequence (P0DMS8 1-318): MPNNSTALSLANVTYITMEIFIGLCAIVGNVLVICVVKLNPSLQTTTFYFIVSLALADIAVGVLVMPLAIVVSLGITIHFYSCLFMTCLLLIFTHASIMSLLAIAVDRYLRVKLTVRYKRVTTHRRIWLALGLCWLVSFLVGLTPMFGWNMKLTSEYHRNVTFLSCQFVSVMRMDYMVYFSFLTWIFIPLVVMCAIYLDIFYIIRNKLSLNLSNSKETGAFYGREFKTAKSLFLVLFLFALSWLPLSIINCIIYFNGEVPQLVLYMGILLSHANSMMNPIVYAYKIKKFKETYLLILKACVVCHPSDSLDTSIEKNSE
Summary of the method: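 Displacement of [125I]AB-MECA binding on membranes from CHO cells expressing recombinant hA3AR. […] ADA (3 units/mL) was present during membrane preparation, a 30 min 30 °C preincubation and radioligand incubation. DMSO was ≤2% final. At least six competitor concentrations spanning 3 log units were used. Incubations ended by GF/B filtration and three rinses.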

- inhibition at 10 µM (hA1AR): 32%
- Ki (hA2AAR): 91.5 nM
- hA1/hA2A (hA2AAR; selectivity ratio of Ki values): >109
- Ki (hA3AR): 207 nM
- hA1/hA3 (hA3AR; selectivity ratio of Ki values): >48
- hA2A/hA3 (hA3AR; selectivity ratio of Ki values): 0.44
Structure (SMILES): Cn1cc2c(nc(NC(=O)Nc3ccc(CC(=O)NCCCOCCOCCOCCCNC(=S)Nc4ccc(-c5c6ccc(=O)cc-6oc6cc(O)ccc56)c(C(=O)O)c4)cc3)n3nc(-c4ccco4)nc23)n1 [Compound 18, 5-(3-(1-(4-(3-(2-(furan-2-yl)-8-methyl-8H-pyrazolo[4,3-e] [1,2,4]triazolo[1,5-c]pyrimidin-5-yl)ureido)phenyl)-2-oxo-7,10,13-trioxa-3-azahexadecan-16-yl)thioureido)-2-(6-hydroxy-3-oxo-3H-xanthen-9-yl)benzoate]
